Test results as given in ChEMBL document CHEMBL4350976, “Sequence modification of heptapeptide selected by phage display as homing device for HT-29 colon cancer cells to improve the anti-tumour activity of drug delivery systems” (Eur J Med Chem, 2019).
Where a SMILES comes first, the peptide text is derived from it. The star is where a group is joined. X1 = COc1cccc2c1C(=O)c1c(O)c3c(c(O)c1C2=O)C[C@@](O)(/C(C)=N/OCC(=O)*)C[C@@H]3O[C@H]1C[C@H](N)[C@H](O)[C@H](C)O1

Tests used:
[1] = tested on: HT-29; test: Antitumor activity against human HT-29 cells xenografted in SCID mouse assessed as decrease in number of Ki-67 positive cells measured as proliferation index at 1 mg/kg, ip administered once a week (on days 13 and 20) starting from 13 days post inoculation measured at day 23 post inoculation by KI-67-staining based light microscopic analysis (reference value: 100%); format: functional; design: scale not given: the % may be the effect or the level left
Method in brief: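 Tumours from the SCID HT-29 orthotopic study were formalin-fixed and paraffin-embedded, cut at 2 µm, and given citrate pH 6 retrieval at 98 °C for 40 min. They were stained with anti-human Ki-67 (1:40, 1 h RT), then a biotinylated link, HRP polymer and AEC. Ki-67+ cells were counted in 5 fields per tumour at 40× magnification. The proliferation index is the % positive cells.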

[2] = Toxicity in SCID mouse xenografted with human HT-29 cells assessed as animal death at 1 mg/kg, ip administered once a week (on days 13 and 20) starting from 13 days post inoculation measured upto 23 days post inoculation; format: organism-based; conditions: in vivo
[3] = tested on: HT-29; test: Cytostatic activity against human HT-29 cells preincubated for 24 hrs under serum free condition followed by compound washout and further incubation for 48 hrs in presence of serum by MTT assay; format: functional, cell-based
Method in brief: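 HT-29 cells were exposed to the compound for 24 h, washed, and kept a further 48 h. Viability was read by MTT. Absorbances were normalized to untreated controls and fitted by nonlinear regression to dose-response curves to give IC50.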

[4] = Toxicity in SCID mouse xenografted with human HT-29 cells assessed as body weight loss at 1 mg/kg, ip administered once a week (on day 13 and 20) starting from 13 days post inoculation measured upto 23 days post inoculation; format: organism-based; conditions: in vivo
[5] = Cytostatic activity against human WM983B cells preincubated for 24 hrs under serum free condition followed by compound washout and further incubation for 48 hrs in presence of serum by MTT assay; format: functional, cell-based
Method in brief: (§1)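 Cells were grown at 37 °C in 5% CO2 in medium with 10% heat-inactivated FBS (20% for OVCAR-3) plus penicillin/streptomycin. The medium was RPMI-1640 for most lines, DMEM for U-87 MG and MRC-5, and IMDM for PE/CA-PJ lines. Seeding was 3×10^3–10×10^3 cells per well. Cells had 24 h compound exposure, a wash, and 48 h further culture. Read-out was MTT, normalized to untreated cells and fitted by nonlinear regression for IC50.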

[6] = tested on: MDA-MB-231; test: Cytostatic activity against human MDA-MB-231 cells preincubated for 24 hrs under serum free condition followed by compound washout and further incubation for 48 hrs in presence of serum by MTT assay; format: functional, cell-based; method in brief: as §1
[7] = Cytostatic activity against human PECAPJ41 cells preincubated for 24 hrs under serum free condition followed by compound washout and further incubation for 48 hrs in presence of serum by MTT assay; format: functional, cell-based; method in brief: as §1
[8] = tested on: MRC5; test: Cytostatic activity against human MRC5 cells preincubated for 24 hrs under serum free condition followed by compound washout and further incubation for 48 hrs in presence of serum by MTT assay; format: ADME, cell-based; method in brief: as §1
[9] = Drug uptake in nucleus of human HT-29 cells assessed as increase in fluorescence at 50 uM after 90 mins by fluorescence based confocal microscopic analysis; format: ADME, subcellular; conditions: ht-29, 1.5 h
Method in brief: (§2)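 HT-29 cells were incubated with 50 µM compound in RPMI for 90 min. Imaging was by confocal microscopy, with Dau detected at 550–600 nm emission.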

[10] = tested on: U-87 MG; test: Cytostatic activity against human U87 cells preincubated for 24 hrs under serum free condition followed by compound washout and further incubation for 48 hrs in presence of serum by MTT assay; format: functional, cell-based, U-87MG ATCC; method in brief: as §1
[11] = Cytostatic activity against human M24 cells preincubated for 24 hrs under serum free condition followed by compound washout and further incubation for 48 hrs in presence of serum by MTT assay; format: functional, cell-based; method in brief: as §1
[12] = tested on: NCI-H1650; test: Cytostatic activity against human NCI-H1650 cells preincubated for 24 hrs under serum free condition followed by compound washout and further incubation for 48 hrs in presence of serum by MTT assay; format: functional, cell-based; method in brief: as §1
[13] = tested on: NCI-H1975; test: Cytostatic activity against human NCI-H1975 cells preincubated for 24 hrs under serum free condition followed by compound washout and further incubation for 48 hrs in presence of serum by MTT assay; format: functional, cell-based; method in brief: as §1
[14] = tested on: HCT-116; test: Cytostatic activity against human HCT116 cells preincubated for 24 hrs under serum free condition followed by compound washout and further incubation for 48 hrs in presence of serum by MTT assay; format: functional, cell-based; method in brief: as §1
[15] = Cytostatic activity against human PE/CA-PJ15 cells preincubated for 24 hrs under serum free condition followed by compound washout and further incubation for 48 hrs in presence of serum by MTT assay; format: functional, cell-based; method in brief: as §1
[16] = tested on: A549; test: Cytostatic activity against human A549 cells preincubated for 24 hrs under serum free condition followed by compound washout and further incubation for 48 hrs in presence of serum by MTT assay; format: functional, cell-based; method in brief: as §1
[17] = tested on: DU-145; test: Cytostatic activity against human DU145 cells preincubated for 24 hrs under serum free condition followed by compound washout and further incubation for 48 hrs in presence of serum by MTT assay; format: functional, cell-based; method in brief: as §1
[18] = tested on: PC-3; test: Cytostatic activity against human PC3 cells preincubated for 24 hrs under serum free condition followed by compound washout and further incubation for 48 hrs in presence of serum by MTT assay; format: functional, cell-based; method in brief: as §1
[19] = tested on: HT-29; test: Antitumor activity against human HT-29 cells xenografted in SCID mouse assessed as tumor growth inhibition by measuring decrease in tumor weight at 1 mg/kg, ip administered once a week (on day 13 and 20) starting from 13 days post inoculation measured at day 23 post inoculation relative to control; format: functional; conditions: HT-29, ip
[20] = tested on: B16; test: Cytostatic activity against mouse B16 cells preincubated for 24 hrs under serum free condition followed by compound washout and further incubation for 48 hrs in presence of serum by MTT assay; format: functional, cell-based; method in brief: as §1
[21] = tested on: CT26.WT; test: Cytostatic activity against mouse CT26.WT cells preincubated for 24 hrs under serum free condition followed by compound washout and further incubation for 48 hrs in presence of serum by MTT assay; format: functional, cell-based; method in brief: as §1
[22] = tested on: HT-29; test: Antitumor activity against human HT-29 cells xenografted in SCID mouse assessed as tumor growth inhibition by measuring decrease in tumor growth at 1 mg/kg, ip administered once per week for 2 times starting from 13 days post inoculation measured at day 23 post inoculation; conditions: HT-29, ip
[23] = tested on: A2058; test: Cytostatic activity against human A2058 cells preincubated for 24 hrs under serum free condition followed by compound washout and further incubation for 48 hrs in presence of serum by MTT assay; format: functional, cell-based; method in brief: as §1
[24] = tested on: MCF7; test: Cytostatic activity against human MCF7 cells preincubated for 24 hrs under serum free condition followed by compound washout and further incubation for 48 hrs in presence of serum by MTT assay; format: functional, cell-based; method in brief: as §1
[25] = tested on: HepG2; test: Cytostatic activity against human HepG2 cells preincubated for 24 hrs under serum free condition followed by compound washout and further incubation for 48 hrs in presence of serum by MTT assay; format: functional, cell-based; method in brief: as §1
[26] = tested on: OVCAR-3; test: Cytostatic activity against human OVCAR3 cells preincubated for 24 hrs under serum free condition followed by compound washout and further incubation for 48 hrs in presence of serum by MTT assay; format: functional, cell-based; method in brief: as §1
[27] = tested on: PANC-1; test: Cytostatic activity against human PANC1 cells preincubated for 24 hrs under serum free condition followed by compound washout and further incubation for 48 hrs in presence of serum by MTT assay; format: functional, cell-based; method in brief: as §1
[28] = tested on: 4T1; test: Cytostatic activity against mouse 4T1 cells preincubated for 24 hrs under serum free condition followed by compound washout and further incubation for 48 hrs in presence of serum by MTT assay; format: functional, cell-based; method in brief: as §1
[29] = tested on: WiDr; test: Cytostatic activity against human WiDr cells preincubated for 24 hrs under serum free condition followed by compound washout and further incubation for 48 hrs in presence of serum by MTT assay; format: functional, cell-based; method in brief: as §1
[30] = Stability in 2.5% fetal bovine serum containing medium assessed as drug decomposition measured as Dau=Aoa-LR-OH and H-RYVHLPYAT-NH2 metabolite formation with loss of sugar content at 30 uM measured after 24 hrs by LC/MS analysis; format: ADME, cell-free, Bos taurus; conditions: cattle
Method in brief: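 Conjugates (30 μM) were incubated at 37 °C in medium containing 2.5% FBS. Samples were taken at 0, 3, 6 and 24 h, quenched with acetic acid, lyophilised, desalted on C18 spin columns and analysed by LC-MS. Cleavage products were identified by mass.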

[31] = Drug uptake in human HT-29 cells at 50 uM after 90 mins by fluorescence based confocal microscopic analysis; format: ADME, cell-based; conditions: ht-29, 1.5 h; method in brief: as §2
[32] = Retention time of the compound using 0.1% TFA in water and 0.1% TFA in acetonitrile-water (80:20 v/v) as eluents by RP-HPLC analysis; format: physicochemical
Method in brief: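 Analytical RP-HPLC. Eluent A was 0.1% TFA in water and eluent B was 0.1% TFA in acetonitrile-water (80:20, v/v). Gradient: 0% B held to 5 min, then to 90% B at 50 min. Flow 1 mL/min, detection at 220 nm. The column was a Phenomenex Aeris Peptide XB-C18 (250×4.6 mm, 3.6 μm) or a Nucleosil C18 (5 μm, 100 Å, 250×4.6 mm), depending on the conjugate series.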

[33] = Stability in serum free medium at 30 uM incubated for 3 hrs by LC/MS analysis
Method in brief: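 Conjugates (30 μM) were incubated at 37 °C in serum-free medium. Samples were taken at 0 and 3 h, quenched with acetic acid, lyophilised, desalted on C18 spin columns and analysed by LC-MS.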

[34] = Drug uptake in human HT-29 cells at 100 uM incubated for 3 hrs by flow cytometry; format: ADME, cell-based; conditions: ht-29, 3 h
Method in brief: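 HT-29 cells were exposed to 100 µM conjugate for 3 h. Flow cytometry recorded the percentage of Dau-positive cells and the mean fluorescence intensity, in duplicate.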

COc1cccc2c1C(=O)c1c(O)c3c(c(O)c1C2=O)C[C@@](O)(C(C)=O)C[C@@H]3O[C@H]1C[C@H](N)[C@H](O)[C@H](C)O1 [DAUNORUBICIN]
Activity [1]: 94% | Activity [2]: Toxic | IC50 [3]: 203 nM | Activity [4]: Toxic | IC50 [5]: 44.3 nM | IC50 [6]: 52.9 nM | IC50 [7]: 25.8 nM | IC50 [8]: 255 nM | Drug uptake [9]: Active | IC50 [10]: 27.9 nM | IC50 [11]: 93.6 nM | IC50 [12]: 47.5 nM | IC50 [13]: 13.3 nM | IC50 [14]: 127 nM | IC50 [15]: 26.7 nM | IC50 [16]: 68.2 nM | IC50 [17]: 24.5 nM | IC50 [18]: 26 nM | inhibition in vivo at 1 mg/kg [19]: 84% | IC50 [20]: 8.9 nM | IC50 [21]: 126 nM | inhibition in vivo at 1 mg/kg [22]: 30% | IC50 [23]: 33.3 nM | IC50 [24]: 286 nM | IC50 [25]: 21.3 nM | IC50 [26]: 473 nM | IC50 [27]: 467 nM | IC50 [28]: 40.8 nM | IC50 [29]: 240 nM

COc1cccc2c1C(=O)c1c(O)c3c(c(O)c1C2=O)C[C@@](O)(/C(C)=N/OCC(=O)N[C@@H](CC(C)C)C(=O)N[C@@H](CCCNC(=N)N)C(=O)N[C@@H](CCCNC(=N)N)C(=O)N[C@@H](Cc1ccc(O)cc1)C(=O)N[C@H](C(=O)N[C@@H](Cc1cnc[nH]1)C(=O)N[C@@H](CC(C)C)C(=O)N1CCC[C@H]1C(=O)N[C@@H](Cc1ccc(O)cc1)C(=O)N[C@@H](C)C(=O)N[C@H](C(N)=O)[C@@H](C)O)C(C)C)C[C@@H]3O[C@H]1C[C@H](N)[C@H](O)[C@H](C)O1 (X1-LRRYVHLPYAT-NH2)
Stability [30]: Unstable | IC50 [3]: > 50000 nM | Drug uptake [31]: Not Active | Retention time [32]: 31.2 to 31.3 min | Stability [33]: Stable | Drug uptake [34]: Not Active
